Data on twelve compounds can be found in ChEMBL document CHEMBL4043195, “Development of water-soluble 3,5-dinitrophenyl tetrazole and oxadiazole antitubercular agents” (Bioorg Med Chem, 2017).

Test [1] deals with Mycobacterium tuberculosis. As to the kind of experiment: Antimycobacterial activity against Mycobacterium tuberculosis H37Rv CNCTC My 331/88 incubated for 14 days by micromethod. The format is functional. The note with it: Mycobacterium tuberculosis, H37Rv CNCTC My 331/88, 336 h. Summed up:
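Strain H37Rv was tested in Sula's semisynthetic medium by micromethod. The basic suspension was set to 1.0 McFarland and diluted 10^-3, with 0.1 mL added per well. Compounds were added from DMSO at 32 to 0.03 µM. […] INH and RIF were used as standards.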

In test [2] the test system is Mycobacterium avium. As to the kind of experiment: Antimycobacterial activity against Mycobacterium avium CNCTC My 330/88 incubated for 14 days by micromethod. The format is functional. The note with it: Mycobacterium avium, CNCTC My 330/88, 336 h. A digest of the protocol:
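Micromethod MIC assay in Sula's semisynthetic medium. The inoculum was a 1.0 McFarland suspension diluted 10^-5, with 0.1 mL added per well. Compounds were dissolved in DMSO and tested at 1000 to 1 µM in two-fold steps. Plates were incubated at 37 °C for 14 days. […] INH and RIF were the reference drugs.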

For test [3], the system named is Mycobacterium kansasii. As to the kind of experiment: Antimycobacterial activity against Mycobacterium kansasii CNCTC My 235/80 incubated for 14 days by micromethod. The class given is functional. Particulars: Mycobacterium kansasii, CNCTC My 235/80, 336 h. A digest of the protocol:
(§1)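 M. kansasii MIC by micromethod in Sula's semisynthetic medium. Inoculum was a 1.0 McFarland suspension diluted 10^-4, 0.1 mL per well. Compounds were dissolved in DMSO and tested at 32 to 0.03 µM in twofold steps. […] INH and RIF were reference drugs.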

Test [4] deals with Mycobacterium kansasii. In words: Antimycobacterial activity against Mycobacterium kansasii 6509/96 incubated for 14 days by micromethod. The note with it: Mycobacterium kansasii, 6509/96, 336 h. The format is functional. A digest of the protocol: as §1
Test [5] has as its system Mycobacterium tuberculosis. In words: Antimycobacterial activity MDR/XDR against Mycobacterium tuberculosis isolate Praha 131 incubated for 14 days by micromethod. The class given is functional. The note with it: for MIC99: isolate Praha 131, 336 h.
The test system of test [6] is Mycobacterium tuberculosis. In words: Antimycobacterial activity MDR/XDR against Mycobacterium tuberculosis isolate Praha 1 incubated for 14 days by micromethod. The format is functional.
In test [7] the test system is Mycobacterium tuberculosis. In words: Antimycobacterial activity MDR/XDR against Mycobacterium tuberculosis isolate Praha 4 incubated for 14 days by micromethod. The note with it: isolate Praha 4, 336 h.
Test [8] deals with Mycobacterium tuberculosis. In words: Antimycobacterial activity MDR/XDR against Mycobacterium tuberculosis isolate 9449/2007 incubated for 14 days by micromethod. The format is functional.
Test [9] has as its system Mycobacterium tuberculosis. As to the kind of experiment: Antimycobacterial activity MDR/XDR against Mycobacterium tuberculosis isolate 7357/1998 incubated for 14 days by micromethod. The format is functional.
Test [10] deals with Mycobacterium tuberculosis. In words: Antimycobacterial activity MDR/XDR against Mycobacterium tuberculosis isolate 8666/2010 incubated for 14 days by micromethod. The class given is functional.
Test [11] has as its system Mycobacterium tuberculosis. As to the kind of experiment: microbe, parasite or virus in culture. The note with it: isolate 234/2005, 336 h.

Converted amounts (≈) assume the structure as drawn.

Turning to `CN1CCN(CCCCCc2nnc(SCc3cc([N+](=O)[O-])cc([N+](=O)[O-])c3)o2)CC1`, the MIC99 in test [1] is 32 µM (≈ 14.4 µg/mL); in [2] it was 250 µM (≈ 113 µg/mL); in test [3], above 32 µM; in test [4], above 32 µM.
`CN1CCN(CCCn2nnc(-c3cc([N+](=O)[O-])cc([N+](=O)[O-])c3)n2)CC1`: the MIC99 in [1] is above 32 µM; in test [2] it was 250 µM (≈ 94.1 µg/mL); in [3] it was 32 µM (≈ 12 µg/mL); in [4], above 32 µM.
As for `O=[N+]([O-])c1cc(-c2nnn(CCCN3CCN(Cc4ccccc4)CC3)n2)cc([N+](=O)[O-])c1`, the MIC99 in test [1] turned out to be 1 µM (≈ 0.452 µg/mL); in [2] it was 8 µM (≈ 3.62 µg/mL); in [3], 2 µM (≈ 0.905 µg/mL); in test [4] it was 1 µM (≈ 0.452 µg/mL).
For the compound `O=[N+]([O-])c1cc(-c2nnc(SCCCN3CCOCC3)o2)cc([N+](=O)[O-])c1`, the MIC99 in test [1] is 8 µM (≈ 3.16 µg/mL); in test [2], 125 µM (≈ 49.4 µg/mL); in test [3] it was 8 µM (≈ 3.16 µg/mL); in test [4], 16 µM (≈ 6.33 µg/mL).
The compound `NCC[C@H](O)C(=O)N[C@@H]1C[C@H](N)[C@@H](O[C@H]2O[C@H](CN)[C@@H](O)[C@H](O)[C@H]2O)[C@H](O)[C@H]1O[C@H]1O[C@H](CO)[C@@H](O)[C@H](N)[C@H]1O` [AMIKACIN] had an MIC99 in test [5] above 32 µM.
`CO[C@H]1/C=C/O[C@@]2(C)Oc3c(C)c(O)c4c(O)c(c(/C=N/N5CCN(C)CC5)c(O)c4c3C2=O)NC(=O)/C(C)=C\C=C\[C@H](C)[C@H](O)[C@@H](C)[C@@H](O)[C@@H](C)[C@H](OC(C)=O)[C@@H]1C` [RIFAMPIN]: the MIC99 in [1] was 0.25 µM (≈ 0.206 µg/mL); in test [2], 32 µM (≈ 26.3 µg/mL); in [3] it was 0.25 µM (≈ 0.206 µg/mL); in test [4], 0.125 µM (≈ 0.103 µg/mL); in test [6] (isolate Praha 1, 336 h), above 8 µM; in test [7], above 8 µM. Besides, the MIC99 is above 8 µM in test [5]; above 8 µM in [8] (isolate 9449/2007, 336 h); above 8 µM in test [9] (isolate 7357/1998, 336 h); above 8 µM in [10] (isolate 8666/2010, 336 h); above 8 µM in [11].
For the compound `O=[N+]([O-])c1cc(CSc2nnc(CCCCCN3CCCCC3)o2)cc([N+](=O)[O-])c1`, the MIC99 is 16 µM (≈ 6.97 µg/mL) in test [1], 62.5 µM (≈ 27.2 µg/mL) in [2], 16 µM (≈ 6.97 µg/mL) in test [3] and 32 µM (≈ 13.9 µg/mL) in test [4].
`O=[N+]([O-])c1cc(CSc2nnc(CCCCCN3CCOCC3)o2)cc([N+](=O)[O-])c1`: the MIC99 came out at 8 µM (≈ 3.5 µg/mL) in test [1], 125 µM (≈ 54.7 µg/mL) in test [2], 8 µM (≈ 3.5 µg/mL) in test [3] and 8 µM (≈ 3.5 µg/mL) in [4].
On to `O=[N+]([O-])c1cc(-c2nnc(SCCCN3CCCCC3)o2)cc([N+](=O)[O-])c1`, for which the MIC99 in test [1] came to 8 µM (≈ 3.15 µg/mL); in test [2] it was 62.5 µM (≈ 24.6 µg/mL); in test [3] it was 32 µM (≈ 12.6 µg/mL); in test [4], 16 µM (≈ 6.29 µg/mL).
Taken in the same sequence, the figures for `O=[N+]([O-])c1cc(CSc2nnc(CCCN3CCCCC3)o2)cc([N+](=O)[O-])c1` were 16 µM (≈ 6.52 µg/mL), 250 µM (≈ 102 µg/mL), 16 µM (≈ 6.52 µg/mL) and 16 µM (≈ 6.52 µg/mL).
On to GENTAMICIN, for which the MIC>99 in test [6] was 1 µM; in [5], above 8 µM; in [8], 1 µM; in test [9], 1 µM; in test [10], 2 µM.
Take `CN1CCN(CCCSc2nnc(-c3cc([N+](=O)[O-])cc([N+](=O)[O-])c3)o2)CC1`: the MIC99 in test [1] is above 32 µM; in test [2] it was 125 µM (≈ 51.1 µg/mL); in [3], 16 µM (≈ 6.54 µg/mL); in test [4] it was above 32 µM.
